Test results as given in ChEMBL document CHEMBL4610084, “Antibacterial and ATP Synthesis Modulating Compounds from Salvia tingitana” (2020).
In brackets after ≈: the same amount, converted by molar mass.

Columns and labels:
[1] = test system: Staphylococcus lugdunensis; assay: Antibacterial activity against Staphylococcus lugdunensis MB96 after 24 hrs by microdilution assay; assay type: functional; conditions: MB96, 24 h
In short: (§1)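 Broth microdilution MIC against clinical or seawater-isolated strains (identified by standard procedures and MALDI-TOF), with compound solutions and testing as in earlier work. MIC reported in μg/mL and μM.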

Enterococcus gallinarum = assay: Antibacterial activity against Vancomycin resistant Enterococcus gallinarum MB111 after 24 hrs by microdilution assay; assay type: functional; conditions: MB111, 24 h
In short: (§2)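 Broth microdilution MIC, run as in an earlier cited report. Strains are clinical isolates identified by standard methods and MALDI-TOF; E. faecalis MB19 and MB51 are Ligurian seawater isolates. Highest concentration tested was 128 μg/mL. MICs are given in μg/mL and μM, with oxacillin and vancomycin as reference antibiotics.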

Enterococcus durans = assay: Antibacterial activity against Enterococcus durans MB113 after 24 hrs by microdilution assay; assay type: functional; conditions: MB113, 24 h; in short: as §1
Enterococcus faecalis [2] = assay: Bacteriostatic activity against Enterococcus faecalis MB1 assessed as ratio of reduction in bacterial growth at 4 times MIC by time kill assay; assay type: functional
In short: (§3)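 Time-kill curves: viable cell counts of susceptible strains recorded with or without compound at 4 × MIC.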

Enterococcus faecalis [3] = assay: Antibacterial activity against Vancomycin resistant Enterococcus faecalis MB51 after 24 hrs by microdilution assay; assay type: functional; conditions: MB51, 24 h; in short: as §2
Enterococcus faecalis [4] = assay: Antibacterial activity against Vancomycin resistant Enterococcus faecalis MB19 after 24 hrs by microdilution assay; assay type: functional; conditions: MB19, 24 h; in short: as §2
[5] = test system: Enterococcus casseliflavus; assay: Antibacterial activity against Vancomycin resistant Enterococcus casseliflavus MB159 after 24 hrs by microdilution assay; assay type: functional; conditions: MB159, 24 h; in short: as §2
Enterococcus faecium [6] = assay: Modulation of ATP synthase in Enterococcus faecium MB152 assessed as inhibition of ATP production at 5 times MIC after 2 hrs by BacTiter-Glo Assay
In short: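 Whole-cell ATP assay. VRE strain grown overnight in Mueller Hinton broth at 37 °C, diluted 1:10^6 in fresh broth and grown 2 h, then adjusted by OD600. Manool added at 5 × MIC. Samples taken at 0 and 2 h and mixed 1:1 with BacTiter-Glo for 5 min at room temperature. Luminescence converted via an ATP standard curve (1–0.001 pmol) to pmol/cfu. Broth serves as negative control. Three experiments in triplicate, Student's t test.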

Enterococcus faecium [7] = assay: Antibacterial activity against Enterococcus faecium MB152 after 24 hrs by microdilution assay; assay type: functional; conditions: MB152, 24 h; in short: as §1
Staphylococcus capitis = assay: Antibacterial activity against Methicillin-resistant Staphylococcus capitis MB71 after 24 hrs by microdilution assay; assay type: functional; conditions: MB71, 24 h; in short: as §2
[8] = test system: Staphylococcus saprophyticus; assay: Antibacterial activity against Staphylococcus saprophyticus MB41 after 24 hrs by microdilution assay; assay type: functional; conditions: MB41, 24 h; in short: as §1
Enterococcus avium = assay: Antibacterial activity against Enterococcus avium MB119 after 24 hrs by microdilution assay; assay type: functional; conditions: MB119, 24 h; in short: as §1
Bos taurus [9] = organism: Bos taurus; assay: Modulation of ATP synthase in bovine rod outer segments assessed as inhibition of ATP hydrolysis at 80 ug/ml in presence of Ap5A adenylate kinase inhibitor by pyruvate kinase/lactate dehydrogenase assay relative to control
[10] = test system: Staphylococcus haemolyticus; assay: Antibacterial activity against Methicillin-resistant Staphylococcus haemolyticus MB115 after 24 hrs by microdilution assay; assay type: functional; conditions: MB115, 24 h; in short: as §2
Staphylococcus aureus [11] = assay: Antibacterial activity against Methicillin-resistant Staphylococcus aureus MB18 after 24 hrs by microdilution assay; assay type: functional; conditions: MB18, 24 h; in short: as §2
Enterococcus faecalis [12] = assay: Antibacterial activity against Vancomycin resistant Enterococcus faecalis MB1 after 24 hrs by microdilution assay; assay type: functional; conditions: MB1, 24 h; in short: as §2
Staphylococcus aureus [13] = assay: Antibacterial activity against Methicillin-resistant Staphylococcus aureus MB188 after 24 hrs by microdilution assay; assay type: functional; conditions: MB188, 24 h; in short: as §2
[14] = test system: Staphylococcus epidermidis; assay: Antibacterial activity against Methicillin-resistant Staphylococcus epidermidis MB165 after 24 hrs by microdilution assay; assay type: functional; conditions: MB165, 24 h; in short: as §2
Staphylococcus warneri = assay: Antibacterial activity against Methicillin-resistant Staphylococcus warneri MB74 after 24 hrs by microdilution assay; assay type: functional; conditions: MB74, 24 h; in short: as §2
Enterococcus faecium [15] = assay: Antibacterial activity against Enterococcus faecium MB3 after 24 hrs by microdilution assay; assay type: functional; conditions: MB3, 24 h; in short: as §1
Enterococcus faecium [16] = assay: Bacteriostatic activity against Enterococcus faecium MB152 assessed as ratio of reduction in bacterial growth by measuring order of magnitude at 4 times MIC by time kill assay; assay type: functional; in short: as §3
Enterococcus faecium [17] = assay: Antibacterial activity against Enterococcus faecium MB2 after 24 hrs by microdilution assay; assay type: functional; conditions: MB2, 24 h; in short: as §1
Enterococcus faecalis [18] = assay: Antibacterial activity against Enterococcus faecalis MB76 after 24 hrs by microdilution assay; assay type: functional; conditions: MB76, 24 h; in short: as §2
Staphylococcus simulans = assay: Antibacterial activity against Staphylococcus simulans MB94 after 24 hrs by microdilution assay; assay type: functional; conditions: MB94, 24 h; in short: as §1
Staphylococcus hominis = assay: Antibacterial activity against Methicillin-resistant Staphylococcus hominis MB124 after 24 hrs by microdilution assay; assay type: functional; conditions: MB124, 24 h; in short: as §2
[19] = test system: Staphylococcus epidermidis; assay: Antibacterial activity against Methicillin-resistant Staphylococcus epidermidis MB169 after 24 hrs by microdilution assay; assay type: functional; conditions: MB169, 24 h; in short: as §2
Bos taurus [20] = organism: Bos taurus; assay: Modulation of ATP synthase in bovine rod outer segments assessed as inhibition of ATP production at 80 ug/ml in presence of Ap5A adenylate kinase inhibitor by luciferin/luciferase chemiluminescent method relative to control
In short: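 Bovine rod OS (5 μg) preincubated 5 min at 37 °C in Tris/HCl pH 7.4 with KCl, EGTA, MgCl2, 0.6 mM ouabain, 0.25 mM Ap5A, 5 mM KH2PO4, 20 mM succinate, 0.35 mM NADH and ampicillin. Synthesis started with 0.1 mM ADP and stopped with perchloric acid. ATP read by luciferin/luciferase luminescence. Samples at 80 μg/mL; 30 μM resveratrol as positive control. Triplicates, ANOVA/Bonferroni.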

Row | Structure (SMILES) | MIC [1] | MIC (Enterococcus gallinarum) | MIC (Enterococcus durans) | MIC (Enterococcus faecalis [3]) | MIC (Enterococcus faecalis [4]) | MIC [5] | MIC (Enterococcus faecium [7]) | MIC (Staphylococcus capitis) | MIC [8] | MIC (Enterococcus avium) | MIC [10] | MIC (Staphylococcus aureus [11]) | MIC (Enterococcus faecalis [12]) | MIC (Staphylococcus aureus [13]) | MIC [14] | MIC (Staphylococcus warneri) | MIC (Enterococcus faecium [15]) | MIC (Enterococcus faecium [17]) | MIC (Enterococcus faecalis [18]) | MIC (Staphylococcus simulans) | also measured
1 | C=C[C@@](C)(O)CC[C@H]1C(=C)CC[C@H]2C(C)(C)CCC[C@]12C [MANOOL] | > 128 µg/mL | 14 µM (≈ 4.07 µg/mL) | 55 µM (≈ 16 µg/mL) | 55 µM (≈ 16 µg/mL) | 110 µM (≈ 32 µg/mL) | 55 µM (≈ 16 µg/mL) | 28 µM (≈ 8.13 µg/mL) | > 128 µg/mL | > 128 µg/mL | 28 µM (≈ 8.13 µg/mL) | > 128 µg/mL | > 128 µg/mL | 55 µM (≈ 16 µg/mL) | > 128 µg/mL | > 128 µg/mL | > 128 µg/mL | 28 µM (≈ 8.13 µg/mL) | 14 µM (≈ 4.07 µg/mL) | 110 µM (≈ 32 µg/mL) | > 128 µg/mL | Ratio (Enterococcus faecalis [2]): 1 - 2; inhibition (Enterococcus faecium [6]): 30%; inhibition (Bos taurus [9]): 92%; Ratio (Enterococcus faecium [16]): 1 - 2; MIC (Staphylococcus hominis): > 128 µg/mL; MIC [19]: > 128 µg/mL; inhibition (Bos taurus [20]): 60%
2 | COC(=O)[C@]1(C)CCC[C@@]2(C)[C@H]1[C@@H](O)C[C@@](C)(O)[C@@H]2CC/C(C)=C/C[C@H]1OC(=O)C=C1C | > 128 µg/mL | 286 µM (≈ 128 µg/mL) | 286 µM (≈ 128 µg/mL) | 143 µM (≈ 64.1 µg/mL) | 286 µM (≈ 128 µg/mL) | 143 µM (≈ 64.1 µg/mL) | 143 µM (≈ 64.1 µg/mL) | 286 µM | > 128 µg/mL | 143 µM (≈ 64.1 µg/mL) | > 128 µg/mL | 286 µM | 143 µM (≈ 64.1 µg/mL) | > 128 µg/mL | 286 µM | 286 µM | 286 µM (≈ 128 µg/mL) | 286 µM (≈ 128 µg/mL) | 286 µM (≈ 128 µg/mL) | > 128 µg/mL | Ratio (Enterococcus faecalis [2]): 1 - 2; Ratio (Enterococcus faecium [16]): 1 - 2; MIC (Staphylococcus hominis): 286 µM; MIC [19]: > 128 µg/mL; inhibition (Bos taurus [20]): 60%
3 | COC(=O)[C@]1(C)CCC[C@@]2(C)[C@H]1CC[C@@](C)(O)[C@@H]2CC/C(C)=C/C[C@H]1OC(=O)C=C1C | 296 µM | 148 µM (≈ 64 µg/mL) | 296 µM (≈ 128 µg/mL) | 296 µM (≈ 128 µg/mL) | 148 µM (≈ 64 µg/mL) | 296 µM (≈ 128 µg/mL) | 296 µM (≈ 128 µg/mL) | 148 µM | 296 µM | 296 µM (≈ 128 µg/mL) | 296 µM | > 128 µg/mL | 74.1 µM (≈ 32.1 µg/mL) | 296 µM | 296 µM | 148 µM | 148 µM (≈ 64 µg/mL) | 296 µM (≈ 128 µg/mL) | 148 µM (≈ 64 µg/mL) | > 128 µg/mL | MIC (Staphylococcus hominis): 296 µM; MIC [19]: > 128 µg/mL
4 | COC(=O)[C@]1(C)CCC[C@@]2(C)[C@H]1CC[C@@](C)(O)[C@@H]2CC/C(C)=C/[C@H](O)[C@H]1OC(=O)C=C1C | 286 µM | 143 µM (≈ 64.1 µg/mL) | 286 µM (≈ 128 µg/mL) | 286 µM (≈ 128 µg/mL) | 143 µM (≈ 64.1 µg/mL) | 143 µM (≈ 64.1 µg/mL) | 286 µM (≈ 128 µg/mL) | 286 µM | 286 µM | 286 µM (≈ 128 µg/mL) | > 128 µg/mL | 286 µM | 143 µM (≈ 64.1 µg/mL) | > 128 µg/mL | > 128 µg/mL | 143 µM | 143 µM (≈ 64.1 µg/mL) | 286 µM (≈ 128 µg/mL) | 143 µM (≈ 64.1 µg/mL) | > 128 µg/mL | MIC (Staphylococcus hominis): 286 µM; MIC [19]: 286 µM
5 | CC1(C)CCC[C@]2(C)[C@@H](CC[C@](C)(O)[C@H]3CO3)[C@](C)(O)CC[C@@H]12 | 198 µM | 99 µM (≈ 32.1 µg/mL) | 198 µM (≈ 64.3 µg/mL) | 99 µM (≈ 32.1 µg/mL) | 198 µM (≈ 64.3 µg/mL) | 198 µM (≈ 64.3 µg/mL) | 198 µM (≈ 64.3 µg/mL) | 395 µM | 395 µM | 99 µM (≈ 32.1 µg/mL) | 395 µM | 395 µM | 99 µM (≈ 32.1 µg/mL) | 395 µM | 395 µM | 198 µM | 99 µM (≈ 32.1 µg/mL) | 198 µM (≈ 64.3 µg/mL) | 198 µM (≈ 64.3 µg/mL) | 395 µM | MIC (Staphylococcus hominis): 395 µM; MIC [19]: 395 µM
